Legend:
DC3F/AD [1] = assay: Increase in adriamycin uptake in modulator-treated cells relative to untreated cells at a concentration of 10 uM; assay type: functional, Cricetulus griseus
Procedure, shortened: (§1)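 DC-3F/AD or KB-A1 cells (5 × 10⁶/mL) were incubated at 37 °C for 5 h with 50 μM adriamycin plus modulator (2.5–10 μM range). ADR fluorescence of 10 000 cells was read by flow cytometry at 4 °C with 488 nm argon-laser excitation. The value is the increase in mean fluorescence of treated cells over untreated cells.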

DC3F/AD [2] = assay: Increase in adriamycin uptake in modulator-treated cells relative to untreated cells at a concentration of 5 uM; assay type: functional, Cricetulus griseus; procedure, shortened: as §1
DC3F/AD [3] = assay: Percent of cell viability remaining after incubating the cells with the modulator alone a concentration of 5 uM; assay type: functional, Cricetulus griseus
Procedure, shortened: (§2)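 Cells were grown with modulator alone for 4 days under the same conditions as the chemosensitivity assay, and read by MTT. Viability = (absorbance with modulator/absorbance of control cells) × 100. "tox" marks viability below 25%.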

DC3F/AD [4] = assay: Percent of cell viability remaining after incubating with a 10 uM concentration; assay type: functional, Cricetulus griseus; procedure, shortened: as §2
DC3F/AD [5] = assay: In vitro activity in DC-3F/AD cell line(Ratio of IC50(actinomycin D alone) / IC50(actinomycin D + modulator) at a concentration of 5 uM
DC3F/AD [6] = assay: In vitro activity in DC-3F/AD cell line Ratio of IC50(actinomycin D alone) / IC50(actinomycin D + modulator) at a concentration of 10 uM
KB [7] = assay: Percent of cell viability remaining after incubating the cells with the modulator alone; assay type: functional, Homo sapiens; design: concentration or dose not given beside the values; procedure, shortened: as §2
KB [8] = assay: Increase in adriamycin uptake in modulator-treated cells relative to untreated KB-A1 cells at a concentration of 5 uM; assay type: functional, Homo sapiens; procedure, shortened: as §1
KB [9] = assay: In vitro activity in KB-A1 cell line activity expressed as fold reversion (Ratio of IC50(adriamycin alone) / IC50(adriamycin + modulator) at a concentration of 5 uM; assay type: functional, Homo sapiens
Procedure, shortened: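 Human epidermoid KB-A1 cells (Pgp-overexpressing) were grown in RPMI 1640 with 10% FCS and 10 mM HEPES (pH 7.4). They were exposed for 4 days to adriamycin (nine graded concentrations, in triplicate) with or without 5 μM modulator. IC50 was read by the MTT assay. Fold reversion = IC50(ADR alone)/IC50(ADR + modulator).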

Compound	Increase (DC3F/AD [1])	Increase (DC3F/AD [2])	Viability (DC3F/AD [3])	Viability (DC3F/AD [4])	Fold reversion (DC3F/AD [5])	Fold reversion (DC3F/AD [6])	Viability (KB [7])	Increase (KB [8])	Fold reversion (KB [9])
C=CCNc1nc(NCC=C)nc(N2CCC(N(C)CC(c3ccccc3)c3ccccc3)CC2)n1	27.9	20.6	88%	85%	354	1418	–	–	–
C=CCNc1nc(NCC=C)nc(N2CCN(CCCC(c3ccc(F)cc3)c3ccc(F)cc3)CC2)n1	–	–	50%	–	171	<25	–	–	–
C=CCNc1nc(N)nc(N2CCC(NCC3c4ccccc4CCc4ccccc43)CC2)n1	11	6.7	92%	–	421	–	122%	16.3	89
C=CCNc1nc(NCC=C)nc(NCC(O)CN2CCC(NCC3c4ccccc4CCc4ccccc43)CC2)n1 (stereo unspecified)	12.6	10.5	98%	–	1	–	–	5.5	<25
C=CCNc1nc(NCC=C)nc(NCC2CCN(CC3c4ccccc4CCc4ccccc43)CC2)n1	21	19.3	57%	–	353	<25	53%	9.8	12
C=CCNc1nc(NCC=C)nc(N2CCN(CCC(c3ccccc3)c3ccccc3)CC2)n1	1.2	0	72%	64%	42	598	–	–	–
C=CCNc1nc(NCC=C)nc(N2CCC(NCC3c4ccccc4CS(=O)(=O)c4ccccc43)CC2)n1 (stereo unspecified)	–	–	90%	94%	27	2536	–	–	–
C=CCNc1cc(N2CCC(NCC(c3ccccc3)c3ccccc3)CC2)nc(NCC=C)n1	16.3	15.1	67%	–	472	<25	–	–	–
C=CCNc1nc(NCC=C)nc(N2CCC(NC(c3ccc(F)cc3)c3ccc(F)cc3)CC2)n1	25.1	16	76%	56%	388	1212	–	–	–
C=CCNc1nc(NCC=C)nc(N2CCC(NCC(c3ccccc3)(c3ccccc3)c3ccccc3)CC2)n1	–	–	59%	–	57	<25	–	–	–
C=CCNc1nc(NCC=C)nc(N2CCC(NCCC(c3ccc(OC)c(OC)c3)c3ccc(OC)c(OC)c3)CC2)n1	2.9	1.6	115%	114%	12	12	100%	–	6
C/C=C/CNc1nc(NC/C=C/C)nc(N2CCC(NC(c3ccc(F)cc3)c3ccc(F)cc3)CC2)n1.Cl.Cl	–	–	82%	43%	146	339	–	–	–
C=CCNc1cc(N2CCC(NC(c3ccc(F)cc3)c3ccc(F)cc3)CC2)nc(NCC=C)n1.Cl.Cl	–	–	49%	–	1174	<25	–	–	–
C=CCNc1nc(NCCC)nc(N2CCC(NC(c3ccc(F)cc3)c3ccc(F)cc3)CC2)n1.Cl.Cl	25.5	19.8	–	47%	–	2220	–	–	–
C=CCNc1nc(NCC=C)nc(N2CCC(SCCC(c3ccccc3)c3ccccc3)CC2)n1	19.7	8	85%	79%	41	248	–	–	–
C=CCNc1nc(NCC=C)nc(N2CCC(NC(c3ccccc3)c3ccc(F)cc3)CC2)n1.Cl (stereo unspecified)	19.4	10.5	72%	54%	732	1796	–	–	–
C=CCNc1nc(NCC=C)nc(N2CCC(OC(c3ccc(F)cc3)c3ccc(F)cc3)CC2)n1.Cl	16.1	11.4	70%	56%	290	969	–	–	–

Compound	Increase (DC3F/AD [1])	Increase (DC3F/AD [2])	Viability (DC3F/AD [3])	Viability (DC3F/AD [4])	Fold reversion (DC3F/AD [5])	Fold reversion (DC3F/AD [6])	Viability (KB [7])	Increase (KB [8])	Fold reversion (KB [9])
C=CCNc1nc(NCCC)nc(N2CCC(NCCC(c3ccccc3)c3ccccc3)CC2)n1	27.2	17.9	–	–	<25	<25	–	–	–
C=CCNc1nc(NCC=C)nc(N2CCC(SC(c3ccccc3)c3ccccc3)CC2)n1	28.3	–	90%	76%	380	1202	–	–	–
C=CCNc1nc(NCC=C)nc(N2CCN(C(c3ccc(Cl)cc3)c3ccc(Cl)cc3)CC2)n1.CS(=O)(=O)O	–	–	81%	67%	42	99	–	–	–
C=CCNc1nc(NCC=C)nc(NCC(O)CN2CCC(NC3c4ccccc4CCc4ccccc43)CC2)n1 (stereo unspecified)	12.9	10.4	77%	–	2	–	–	13	<25
C=CCNc1nc(NCC=C)nc(N2CCC(N(CC=C)C(c3ccc(F)cc3)c3ccc(F)cc3)CC2)n1	33.9	22.1	–	49%	–	627	–	–	–
C=CCNc1nc(NCC=C)nc(NCCN2CCC(NCC3c4ccccc4CCc4ccccc43)CC2)n1	12.4	13.7	41%	–	120	<25	–	20.9	<25
C=CCNc1nc(NCC=C)nc(N2CCC(NCC3c4ccccc4CCc4cc(OC)ccc43)CC2)n1 (stereo unspecified)	–	30.8	73%	–	1913	<25	83%	72.6	264
C=CCNc1nc(NCC=C)nc(N2CCN(NC(=O)C3c4ccccc4CCc4ccccc43)CC2)n1	24.8	9.5	86%	67%	138	2174	–	–	–
C=CCNc1nc(NCC=C)nc(N2CCC(NCC(c3ccccc3)c3ccccc3)CC2)n1	34.7	31.3	90%	77%	753	1540	–	–	–
C=CCNc1nc(NCC=C)nc(N2CCC(N(CC)C(c3ccc(F)cc3)c3ccc(F)cc3)CC2)n1	44.7	42.7	75%	53%	1008	1838	–	–	–
C=CCNc1nc(NCC=C)nc(NC2CCN(C(c3ccc(F)cc3)c3ccc(F)cc3)CC2)n1	–	–	38%	–	1654	<25	40%	–	22
C=CCNc1nc(NCC=C)nc(NCCN2CCC(NC3c4ccccc4CCc4ccccc43)CC2)n1	18.3	10.4	38%	–	64	<25	–	14.5	<25
C=CCNc1nc(NCC=C)nc(NN2CCN(C(c3ccc(F)cc3)c3ccc(F)cc3)CC2)n1	20.7	18.3	82%	78%	1932	5344	–	–	–
C=CCNc1nc(NCC=C)nc(N2CCC(NCC(c3cc(OC)cc(OC)c3)c3ccccc3C)CC2)n1 (stereo unspecified)	26.5	24.7	80%	–	1224	<25	91%	41.4	111
C=CCNc1nc(NCC=C)nc(N2CCC(NCC(c3c(C)cccc3C)c3c(C)cccc3C)CC2)n1	35.5	28.9	100%	84%	93	374	–	–	–
C=CCNc1nc(NCC=C)nc(N2CCC(NCC34CCC(c5ccccc53)c3ccccc34)CC2)n1	30.7	20.2	90%	87%	96	422	–	22.2	<25
C=CCNc1nc(NCC=C)nc(N2CCC(NCCC(c3ccccc3)c3ccccc3)CC2)n1	29.8	21.5	50%	–	220	<25	–	–	–

Source: ChEMBL document CHEMBL1126298, “New triazine derivatives as potent modulators of multidrug resistance” (1992)
